This is an account of results in ChEMBL document CHEMBL4257586, “Polyheteroaryl Oxazole/Pyridine-Based Compounds Selected in Vitro as G-Quadruplex Ligands Inhibit Rock Kinase and Exhibit Antiproliferative Activity” (J Med Chem, 2018).

For one data set, the system named is A-431. The data set is described as follows: Antiproliferative activity against human A431 cells after 72 hrs by MTS assay. It counts as functional, cell-based. The following applies: A-431, 72 h. A digest of the protocol:
(§1)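 Cells seeded at day 0 in 96-well plates, serial compound dilutions added at day 1; viable cells read 72 h after drug addition by MTS tetrazolium assay, in triplicate. IC50 taken as concentration halving cell growth. One first trial, then two additional experiments on selected compounds.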
(Tetrazolium dyes change colour on reduction, which living cells bring about.)

Data set [1] has as its system HeLa. In words: Antiproliferative activity against human HeLa cells after 72 hrs by MTS assay. The class given is functional, cell-based. A digest of the protocol: as §1
Data set [2] deals with A549. In words: Antiproliferative activity against human A549 cells after 72 hrs by MTS assay. It counts as functional, cell-based. The following applies: A549, 72 h. A digest of the protocol:
as §1

Data set [3] relates to A-375. The data set is described as follows: Antiproliferative activity against human A375 cells after 72 hrs by MTS assay. The class given is functional, cell-based. The following applies: A-375, 72 h. A digest of the protocol:
as §1

Data set [4] addresses T1, Rho-associated protein kinase 2 (Homo sapiens, UniProt O75116). The data set is described as follows: Inhibition of ROCK2 (unknown origin) at 1 uM by ATP competition assay relative to control. A digest of the protocol: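 Single-point screen at 1 μM across a 50-kinase panel: recombinant enzymes, 33P-ATP radioactive filter-binding assay, duplicates, activity expressed relative to no-compound control.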

The target in data set [5] is T1, Rho-associated protein kinase 2. In words: Inhibition of ROCK2 in human HeLa cells assessed as reduction in MYPT1 phosphorylation at Thr853 at 2 uM after 3 hrs by immunofluorescence assay. It counts as cell-based. A digest of the protocol:
(§2)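 HeLa cells treated 3 h at 2 or 5 μM, with Y-27632 and untreated controls, then formaldehyde-fixed. Phospho-MYPT1 Thr853 or phospho-cofilin Ser3 immunostained with DNA. Confocal 0.5 μm slices plus z-projection, with acquisition settings fixed from the control.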

The target is the same in data set [6]. The data set is described as follows: Inhibition of ROCK2 in human HeLa cells assessed as reduction in cofilin phosphorylation at Ser3 at 2 uM after 3 hrs by immunofluorescence assay. It counts as cell-based. A digest of the protocol:
as §2

Data set [7] shares this target. The data set is described as follows: Inhibition of ROCK2 in human HeLa cells assessed as reduction in cofilin phosphorylation at Ser3 at 2 uM after 3 hrs by Western blot analysis. The class given is cell-based. A digest of the protocol:
(§3)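 HeLa cells treated 3 h at 2 or 5 μM, then lysed in RIPA buffer with protease and phosphatase inhibitors. Western blot probed with anti-phospho-cofilin Ser3 and anti-actin (1/1000) on the same split membrane; luminescence detection.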
In general terms: In western blotting, separated proteins are transferred to a membrane and probed.

Data set [8] is described as follows: Drug uptake in human HeLa cell cytoplasm at 2 uM after 17 hrs imaged with 488 nm excitation by intrinsic fluorescence based assay. The class given is ADME, subcellular. A digest of the protocol: (§4)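 HeLa cells treated 17 h at 2 μM, or 3.3 μM for one analogue. Imaged by confocal microscopy with no added fluorophore, using 488 nm excitation, plus 405 nm excitation for the 3.3 μM treatment. Intrinsic compound fluorescence was compared with cell background near 510 nm.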

Data set [9] is described as follows: Drug uptake in human HeLa cell nucleus at 2 uM after 17 hrs imaged with 488 nm excitation by intrinsic fluorescence based assay. It counts as ADME, subcellular. A digest of the protocol: as §4
The subject of data set [10] is HeLa. The data set is described as follows: Cytotoxicity against human HeLa cell spheroids assessed as cell growth inhibition at 300 nM administered at day 3 post expansion and measured […] by 3D-celltiter Glo assay. It counts as functional, cell-based. A digest of the protocol: (§5)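 HeLa cells plated at 800/well in ultralow-adherence plates; one spheroid formed within 24 h at 37 °C, 5% CO2, grown in complete medium. Drug added at day 3, at four concentrations per compound. Largest section area measured daily by confocal imaging, five spheroids per condition. ATP-based CellTiter-Glo 3D luminescence read at day 6 after dosing.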
In general terms: ATP-based viability assays read luminescence as a measure of living cells.

The subject of data set [11] is HeLa. The data set is described as follows: Cytotoxicity against human HeLa cell spheroids assessed as effect on ATP content at 0.3 to 2 uM […] by bioluminescence based assay. It counts as functional.
A further data set concerns HEK293. The data set is described as follows: Antiproliferative activity against HEK293 cells after 72 hrs by MTS assay. The class given is cell-based. The following applies: Homo sapiens, HEK293, 72 h. A digest of the protocol:
as §1

Data set [12] deals with HeLa. In words: Cytotoxicity against human HeLa cell spheroids assessed as cell growth inhibition at 570 nM administered at day 3 post expansion and […] by 3D-celltiter Glo assay. The class given is functional, cell-based. A digest of the protocol: as §5
For data set [13], the system named is HeLa. The data set is described as follows: Cytotoxicity against human HeLa cell spheroids assessed as effect on ATP content at 0.57 to 2 uM administered at day 3 post expansion and measured on day 6 by bioluminescence based assay. The class given is functional. A digest of the protocol: as §5
Data set [14] can be described thus: Drug uptake in human HeLa cell nucleus at 3.3 uM after 17 hrs imaged with 488 nm excitation by intrinsic fluorescence based assay. The class given is ADME, subcellular. A digest of the protocol: as §4
The nature of data set [15]: Drug uptake in human HeLa cell nucleus at 3.3 uM after 17 hrs imaged with 405 nm excitation by intrinsic fluorescence based assay. It counts as ADME, subcellular. A digest of the protocol: as §4
A short description of data set [16]: Drug uptake in human HeLa cell cytoplasm at 3.3 uM after 17 hrs imaged with 405 nm excitation by intrinsic fluorescence based assay. It counts as ADME, subcellular. A digest of the protocol: as §4
Data set [17] concerns HeLa. The data set is described as follows: Induction of cell cycle arrest in human HeLa cells at 2 uM after 48 hrs by propidium iodide-staining based flow cytometry. It counts as functional. A digest of the protocol: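 HeLa cells serum-starved 96 h for synchronization, then released and treated 48 h. Fixed in ice-cold 70% ethanol 1 h, stained with propidium iodide 50 μg/mL plus RNase A 0.2 mg/mL for 15 min at 37 °C, and analyzed by FACS.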

Data set [18] relates to A-375. The data set is described as follows: Induction of double stranded DNA breaks in human A375 cells assessed as gamma-H2Ax phosphorylation at 2 uM after 24 to 48 hrs by Hoechst 33342 staining-based laser confocal microscopy. The class given is functional, cell-based.
Data set [19] relates to A549. The data set is described as follows: Cytotoxicity against human A549 cells assessed as presence of large vesicles at 2 uM after 24 to 48 hrs by Hoechst 33342 staining-based laser confocal microscopy. It counts as functional, cell-based.
Data set [20] has as its target T1, Rho-associated protein kinase 2. In words: Inhibition of ROCK2 in human HeLa cells assessed as reduction in MYPT1 phosphorylation at Thr853 at 5 uM after 3 hrs by immunofluorescence assay. The class given is cell-based. A digest of the protocol:
as §2

Data set [21] has the same target. In words: Inhibition of ROCK2 in human HeLa cells assessed as reduction in cofilin phosphorylation at Ser3 at 5 uM after 3 hrs by immunofluorescence assay. The class given is cell-based. A digest of the protocol:
as §2

The target is the same in data set [22]. The data set is described as follows: Inhibition of ROCK2 in human HeLa cells assessed as reduction in cofilin phosphorylation at Ser3 at 5 uM after 3 hrs by Western blot analysis. It counts as cell-based. A digest of the protocol:
as §3

Data set [23] can be described thus: Drug uptake in human HeLa cell cytoplasm at 3.3 uM after 17 hrs imaged with 488 nm excitation by intrinsic fluorescence based assay. It counts as ADME, subcellular. A digest of the protocol:
as §4

The subject of data set [24] is HeLa. In words: Cytotoxicity against human HeLa cell spheroids assessed as spheroid growth inhibition at 4 uM administered at day 3 post expansion and measured after […] by 3D-celltiter Glo assay relative to control. It counts as functional. A digest of the protocol: as §5
Data set [25] has as its system HeLa. In words: Cytotoxicity against human HeLa cell spheroids assessed as effect on ATP content at 1 to 4 uM administered at day 3 post expansion and measured on day 6 by bioluminescence based assay. The class given is functional. A digest of the protocol:
as §5

Active and inactive are the calls of the source. No cut-off for these calls is given here.

T1 sequence (O75116 whole entry, looked up): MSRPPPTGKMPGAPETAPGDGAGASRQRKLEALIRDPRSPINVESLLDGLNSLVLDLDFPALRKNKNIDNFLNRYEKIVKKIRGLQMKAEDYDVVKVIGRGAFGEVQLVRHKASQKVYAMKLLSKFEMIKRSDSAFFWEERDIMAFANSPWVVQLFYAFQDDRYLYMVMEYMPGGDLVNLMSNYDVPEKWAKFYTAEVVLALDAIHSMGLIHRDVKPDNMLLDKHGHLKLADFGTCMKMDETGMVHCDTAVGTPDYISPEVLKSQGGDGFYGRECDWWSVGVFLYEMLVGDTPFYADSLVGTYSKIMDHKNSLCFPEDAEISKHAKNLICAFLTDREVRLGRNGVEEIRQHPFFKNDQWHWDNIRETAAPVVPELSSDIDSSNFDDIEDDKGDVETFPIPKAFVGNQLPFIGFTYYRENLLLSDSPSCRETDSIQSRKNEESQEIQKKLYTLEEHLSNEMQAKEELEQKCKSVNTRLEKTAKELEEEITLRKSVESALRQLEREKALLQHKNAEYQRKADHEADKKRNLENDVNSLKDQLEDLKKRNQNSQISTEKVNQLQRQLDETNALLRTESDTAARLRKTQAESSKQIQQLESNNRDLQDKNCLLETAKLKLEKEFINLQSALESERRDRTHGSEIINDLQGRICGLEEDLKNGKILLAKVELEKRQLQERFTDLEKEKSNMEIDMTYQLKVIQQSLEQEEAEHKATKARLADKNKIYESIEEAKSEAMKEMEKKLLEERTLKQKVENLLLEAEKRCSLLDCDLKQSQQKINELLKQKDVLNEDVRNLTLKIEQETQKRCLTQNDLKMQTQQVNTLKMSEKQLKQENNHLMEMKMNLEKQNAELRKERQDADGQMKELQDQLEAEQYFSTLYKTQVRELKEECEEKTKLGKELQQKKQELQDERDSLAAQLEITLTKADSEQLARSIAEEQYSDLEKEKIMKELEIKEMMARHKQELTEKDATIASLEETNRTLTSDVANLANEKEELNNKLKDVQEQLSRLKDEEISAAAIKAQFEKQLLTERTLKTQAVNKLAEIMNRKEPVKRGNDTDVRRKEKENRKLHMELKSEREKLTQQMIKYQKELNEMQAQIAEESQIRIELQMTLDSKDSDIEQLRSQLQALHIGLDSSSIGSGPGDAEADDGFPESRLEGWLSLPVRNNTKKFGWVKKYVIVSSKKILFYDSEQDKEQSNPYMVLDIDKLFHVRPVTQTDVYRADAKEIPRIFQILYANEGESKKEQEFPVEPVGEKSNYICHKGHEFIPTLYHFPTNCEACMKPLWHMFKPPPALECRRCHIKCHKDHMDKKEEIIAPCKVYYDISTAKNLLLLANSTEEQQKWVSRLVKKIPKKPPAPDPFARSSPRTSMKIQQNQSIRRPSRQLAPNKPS

Consider `c1cc(-c2cnco2)nc(-c2cnc(-c3cccc(-c4cccc(-c5ncc(-c6cccc(-c7cnco7)n6)o5)n4)n3)o2)c1`, for which the IC50 in the data set on A-431 is 541 nM; in the data set on HeLa [1], 134 nM; in the data set with A549 [2] it was 3950 nM; in the data set with A-375 [3] it was 592 nM. Also, in data set [4], the inhibition was determined as 70%. The inhibition entry in data set [5], in data set [6] and in data set [7] was “Active” throughout. Moreover, the Drug uptake result in data set [8] and in data set [9] was “Active” in each case. Further, in the data set on HeLa [10], the “growth inhibition (GI)” value was “Active”. For the same compound, the outcome with HeLa [11] was Active.

As to `c1cc(-c2cnco2)nc(-c2cnc(-c3cccc(-c4ncc(-c5cccc(-c6cnco6)n5)o4)n3)o2)c1`, the half-inhibitory concentration (IC50) in the data set on A-431 came to 645 nM; in the data set with HeLa [1], 257 nM; in the data set with A549 [2], 2710 nM; in the data set on HEK293, 457 nM; in the data set with A-375 [3], 440 nM. Moreover, the inhibition entry in [5], in data set [6] and in [7] was “Active” throughout. Further, the Drug uptake result in [8] and in [9] was “Active” each time. Moreover, in the data set with HeLa [12], the “growth inhibition (GI)” value was “Active”. In the data set on HeLa [13], the outcome was Active.

`CN(C)CCOc1cc(-c2ncc(-c3cccc(-c4cnco4)n3)o2)nc(-c2ncc(-c3cccc(-c4cnco4)n3)o2)c1`: the Drug uptake result in [14], in data set [15], in data set [16] and in [23] was “Active” each time. The result in the data set with HeLa [17] and with A-375 [18] was inactive. Moreover, the outcome with A549 [19] and with HeLa [25] was Active. For the same compound, the inhibition entry in [20], in [21] and in data set [22] was “Active” each time. Also, in the data set with HeLa [24], the “growth inhibition (GI)” value came to 25%.

As a reminder, the IC50 is the concentration needed to halve the response being measured. As a reminder, the inhibition is the share of the control response that was lost under treatment.
